Experimental data from ChEMBL document CHEMBL3745688, “Discovery of novel hybrids of diaryl-1,2,4-triazoles and caffeic acid as dual inhibitors of cyclooxygenase-2 and 5-lipoxygenase for cancer therapy” (Eur J Med Chem, 2016).

biological target: T1, Prostaglandin G/H synthase 2 (Rattus norvegicus, UniProt P35355); assay: Inhibition of COX2 in rat abdominal macrophages assessed as PGE2 production pretreated for 30 mins followed by addition of 10 uM arachidonic acid as substrate for 20 mins by EIA; conditions: not given
T1 sequence (P35355 whole entry): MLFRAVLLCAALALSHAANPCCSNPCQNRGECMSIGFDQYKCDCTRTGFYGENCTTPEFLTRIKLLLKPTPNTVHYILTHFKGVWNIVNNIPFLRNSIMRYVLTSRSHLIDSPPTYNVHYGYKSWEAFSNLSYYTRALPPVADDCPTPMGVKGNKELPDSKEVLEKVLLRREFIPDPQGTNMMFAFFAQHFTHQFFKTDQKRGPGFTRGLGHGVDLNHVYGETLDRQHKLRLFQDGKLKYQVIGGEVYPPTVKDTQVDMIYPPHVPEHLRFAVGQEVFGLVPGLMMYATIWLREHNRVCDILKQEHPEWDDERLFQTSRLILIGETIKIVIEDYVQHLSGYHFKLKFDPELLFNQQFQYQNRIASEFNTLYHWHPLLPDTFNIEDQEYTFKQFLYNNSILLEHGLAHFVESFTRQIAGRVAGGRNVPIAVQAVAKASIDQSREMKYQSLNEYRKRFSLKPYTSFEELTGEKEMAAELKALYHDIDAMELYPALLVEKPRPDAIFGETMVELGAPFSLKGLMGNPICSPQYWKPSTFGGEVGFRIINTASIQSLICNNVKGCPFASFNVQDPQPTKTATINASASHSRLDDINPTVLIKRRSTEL

SMILES	IC50 [µM]
COc1cc(/C=C/C(=O)OCCSc2nc(-c3ccc(S(C)(=O)=O)cc3)n(-c3ccccc3)n2)ccc1O	0.58
CC(=O)Oc1ccc(/C=C/C(=O)NCCSc2nc(-c3ccc(S(N)(=O)=O)cc3)n(-c3ccc(Br)cc3)n2)cc1OC(C)=O	0.18
CC(=O)Oc1ccc(/C=C/C(=O)NCCCSc2nc(-c3ccc(S(C)(=O)=O)cc3)n(-c3ccc(Br)cc3)n2)cc1OC(C)=O	0.24
NS(=O)(=O)c1ccc(-c2nc(SCCCOC(=O)/C=C/c3ccc(O)c(O)c3)nn2-c2ccccc2)cc1	0.64
CS(=O)(=O)c1ccc(-c2nc(SCCCOC(=O)/C=C/c3ccc(O)c(O)c3)nn2-c2ccc(Br)cc2)cc1	0.37
CC(=O)Oc1ccc(/C=C/C(=O)NCCCSc2nc(-c3ccc(S(C)(=O)=O)cc3)n(-c3ccc(F)cc3)n2)cc1OC(C)=O	0.17
NS(=O)(=O)c1ccc(-c2nc(SCCOC(=O)/C=C/c3ccccc3)nn2-c2ccc(Br)cc2)cc1	0.67
CC(=O)Oc1ccc(/C=C/C(=O)OCCSc2nc(-c3ccc(S(C)(=O)=O)cc3)n(-c3ccc(F)cc3)n2)cc1OC(C)=O	0.18
CC(=O)Oc1ccc(/C=C/C(=O)OCCSc2nc(-c3ccc(S(C)(=O)=O)cc3)n(-c3ccc(C(F)(F)F)cc3)n2)cc1OC(C)=O	0.19
CC(=O)Oc1ccc(/C=C/C(=O)OCCCSc2nc(-c3ccc(S(N)(=O)=O)cc3)n(-c3ccccc3)n2)cc1OC(C)=O	0.91
CC(=O)Oc1ccc(/C=C/C(=O)OCCSc2nc(-c3ccc(S(N)(=O)=O)cc3)n(-c3ccccc3)n2)cc1OC(C)=O	0.85
CC(=O)Oc1ccc(/C=C/C(=O)NCCCSc2nc(-c3ccc(S(N)(=O)=O)cc3)n(-c3ccccc3)n2)cc1OC(C)=O	0.63

system: not listed separately; assay: Antiproliferative activity against mouse B16F10 cells after 72 hrs by MTT assay; assay type: functional, cell-based; conditions: B16-F10, 72 h
Summary of the method: (§1)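 Cells seeded at 5×10^4/well, grown 24 h at 37 °C in 5% CO₂, then exposed to compounds dissolved in DMSO at a range of concentrations for 72 h. MTT (5 mg/mL in PBS) added for 4 h, then OD read at 570 nm. IC50 taken from dose-response curves, mean ± S.D. of three independent experiments.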

SMILES	IC50 [µM]
O=C(O)/C=C/c1ccc(O)c(O)c1 [CAFFEIC ACID]	> 100
O=C(/C=C/c1ccc(O)c(O)c1)OCCc1ccccc1 [CAFFEIC ACID PHENETHYL ESTER]	10.7
CC(=O)Oc1ccc(/C=C/C(=O)NCCSc2nc(-c3ccc(S(N)(=O)=O)cc3)n(-c3ccc(Br)cc3)n2)cc1OC(C)=O	15.2
CC(=O)Oc1ccc(/C=C/C(=O)NCCCSc2nc(-c3ccc(S(C)(=O)=O)cc3)n(-c3ccc(Br)cc3)n2)cc1OC(C)=O	16.4
CS(=O)(=O)c1ccc(-c2nc(SCCCOC(=O)/C=C/c3ccc(O)c(O)c3)nn2-c2ccc(Br)cc2)cc1	13.1
CC(=O)Oc1ccc(/C=C/C(=O)NCCCSc2nc(-c3ccc(S(C)(=O)=O)cc3)n(-c3ccc(F)cc3)n2)cc1OC(C)=O	15.2
NS(=O)(=O)c1ccc(-c2nc(SCCOC(=O)/C=C/c3ccccc3)nn2-c2ccc(Br)cc2)cc1	21.2
CC(=O)Oc1ccc(/C=C/C(=O)OCCSc2nc(-c3ccc(S(C)(=O)=O)cc3)n(-c3ccc(F)cc3)n2)cc1OC(C)=O	14.2
CC(=O)Oc1ccc(/C=C/C(=O)OCCSc2nc(-c3ccc(S(C)(=O)=O)cc3)n(-c3ccc(C(F)(F)F)cc3)n2)cc1OC(C)=O	11.5
CC(=O)Oc1ccc(/C=C/C(=O)NCCCSc2nc(-c3ccc(S(N)(=O)=O)cc3)n(-c3ccccc3)n2)cc1OC(C)=O	29.1

biological target: T2, Polyunsaturated fatty acid 5-lipoxygenase (Rattus norvegicus, UniProt P12527); assay: Inhibition of 5-LOX in Sprague-Dawley rat leukocytes assessed as A23187 stimulated LTB4 production pretreated for 30 mins followed by addition of A23187 for 30 mins by EIA; assay type: cell-based; conditions: not given
T2 sequence (P12527 whole entry): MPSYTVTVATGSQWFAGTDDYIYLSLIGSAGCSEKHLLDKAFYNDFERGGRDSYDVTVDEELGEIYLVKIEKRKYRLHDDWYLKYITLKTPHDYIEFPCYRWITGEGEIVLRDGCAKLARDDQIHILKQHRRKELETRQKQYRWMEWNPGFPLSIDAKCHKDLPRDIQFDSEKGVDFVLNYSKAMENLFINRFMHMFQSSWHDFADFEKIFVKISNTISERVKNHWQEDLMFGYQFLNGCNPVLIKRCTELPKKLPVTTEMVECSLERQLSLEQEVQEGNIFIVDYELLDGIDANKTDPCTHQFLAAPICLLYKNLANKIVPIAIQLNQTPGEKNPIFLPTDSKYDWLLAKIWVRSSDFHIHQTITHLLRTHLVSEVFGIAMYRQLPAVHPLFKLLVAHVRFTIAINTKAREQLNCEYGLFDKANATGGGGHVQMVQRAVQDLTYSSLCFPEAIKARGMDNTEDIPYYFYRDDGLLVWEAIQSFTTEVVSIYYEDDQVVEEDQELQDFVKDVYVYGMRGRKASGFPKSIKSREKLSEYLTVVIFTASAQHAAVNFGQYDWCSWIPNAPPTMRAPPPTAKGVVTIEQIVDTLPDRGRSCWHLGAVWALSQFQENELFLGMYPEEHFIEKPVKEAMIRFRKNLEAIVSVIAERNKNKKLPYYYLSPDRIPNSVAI
Summary of the method: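 Rat peritoneal leukocytes collected from Sprague-Dawley rats primed i.p. with 0.2% glycogen (20 mL/kg). Cells in Hanks solution plated at 1.0×10^6/well and held 10 min at 37 °C. Pretreated 30 min with L-cysteine (10 mM), indomethacin (1 mg/L) and compound or DMSO. A23187 added for 30 min. LTB4 in the clarified supernatant measured by EIA; % inhibition from OD; IC50 by Bliss method.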

SMILES	IC50 [µM]
COc1cc(/C=C/C(=O)OCCSc2nc(-c3ccc(S(C)(=O)=O)cc3)n(-c3ccccc3)n2)ccc1O	0.84
CC(=O)Oc1ccc(/C=C/C(=O)NCCSc2nc(-c3ccc(S(N)(=O)=O)cc3)n(-c3ccc(Br)cc3)n2)cc1OC(C)=O	0.99
CC(=O)Oc1ccc(/C=C/C(=O)NCCCSc2nc(-c3ccc(S(C)(=O)=O)cc3)n(-c3ccc(Br)cc3)n2)cc1OC(C)=O	0.99
NS(=O)(=O)c1ccc(-c2nc(SCCCOC(=O)/C=C/c3ccc(O)c(O)c3)nn2-c2ccccc2)cc1	0.77
CS(=O)(=O)c1ccc(-c2nc(SCCCOC(=O)/C=C/c3ccc(O)c(O)c3)nn2-c2ccc(Br)cc2)cc1	0.79
CC(=O)Oc1ccc(/C=C/C(=O)NCCCSc2nc(-c3ccc(S(C)(=O)=O)cc3)n(-c3ccc(F)cc3)n2)cc1OC(C)=O	0.98
NS(=O)(=O)c1ccc(-c2nc(SCCOC(=O)/C=C/c3ccccc3)nn2-c2ccc(Br)cc2)cc1	1.28
CC(=O)Oc1ccc(/C=C/C(=O)OCCSc2nc(-c3ccc(S(C)(=O)=O)cc3)n(-c3ccc(F)cc3)n2)cc1OC(C)=O	1.05
CC(=O)Oc1ccc(/C=C/C(=O)OCCSc2nc(-c3ccc(S(C)(=O)=O)cc3)n(-c3ccc(C(F)(F)F)cc3)n2)cc1OC(C)=O	1.06
CC(=O)Oc1ccc(/C=C/C(=O)OCCCSc2nc(-c3ccc(S(N)(=O)=O)cc3)n(-c3ccccc3)n2)cc1OC(C)=O	1.07
CC(=O)Oc1ccc(/C=C/C(=O)OCCSc2nc(-c3ccc(S(N)(=O)=O)cc3)n(-c3ccccc3)n2)cc1OC(C)=O	1.11
CC(=O)Oc1ccc(/C=C/C(=O)NCCCSc2nc(-c3ccc(S(N)(=O)=O)cc3)n(-c3ccccc3)n2)cc1OC(C)=O	0.97

system: A549; assay: Antiproliferative activity against human A549 cells after 72 hrs by MTT assay; assay type: functional, cell-based; conditions: A549, 72 h; summary of the method: as §1

SMILES	IC50 [µM]
O=C(O)/C=C/c1ccc(O)c(O)c1 [CAFFEIC ACID]	> 100
O=C(/C=C/c1ccc(O)c(O)c1)OCCc1ccccc1 [CAFFEIC ACID PHENETHYL ESTER]	9.72
CC(=O)Oc1ccc(/C=C/C(=O)NCCSc2nc(-c3ccc(S(N)(=O)=O)cc3)n(-c3ccc(Br)cc3)n2)cc1OC(C)=O	18.7
CC(=O)Oc1ccc(/C=C/C(=O)NCCCSc2nc(-c3ccc(S(C)(=O)=O)cc3)n(-c3ccc(Br)cc3)n2)cc1OC(C)=O	23.3
CS(=O)(=O)c1ccc(-c2nc(SCCCOC(=O)/C=C/c3ccc(O)c(O)c3)nn2-c2ccc(Br)cc2)cc1	11.2
CC(=O)Oc1ccc(/C=C/C(=O)NCCCSc2nc(-c3ccc(S(C)(=O)=O)cc3)n(-c3ccc(F)cc3)n2)cc1OC(C)=O	21.8
NS(=O)(=O)c1ccc(-c2nc(SCCOC(=O)/C=C/c3ccccc3)nn2-c2ccc(Br)cc2)cc1	19.7
CC(=O)Oc1ccc(/C=C/C(=O)OCCSc2nc(-c3ccc(S(C)(=O)=O)cc3)n(-c3ccc(F)cc3)n2)cc1OC(C)=O	11.8
CC(=O)Oc1ccc(/C=C/C(=O)OCCSc2nc(-c3ccc(S(C)(=O)=O)cc3)n(-c3ccc(C(F)(F)F)cc3)n2)cc1OC(C)=O	10.2
CC(=O)Oc1ccc(/C=C/C(=O)NCCCSc2nc(-c3ccc(S(N)(=O)=O)cc3)n(-c3ccccc3)n2)cc1OC(C)=O	32.7

system: not listed separately; assay: Antiproliferative activity against human PC3 cells after 72 hrs by MTT assay; assay type: functional, cell-based; conditions: PC-3, 72 h; summary of the method: as §1

SMILES	IC50 [µM]
O=C(O)/C=C/c1ccc(O)c(O)c1 [CAFFEIC ACID]	> 100
O=C(/C=C/c1ccc(O)c(O)c1)OCCc1ccccc1 [CAFFEIC ACID PHENETHYL ESTER]	10.2
CC(=O)Oc1ccc(/C=C/C(=O)NCCSc2nc(-c3ccc(S(N)(=O)=O)cc3)n(-c3ccc(Br)cc3)n2)cc1OC(C)=O	17
CC(=O)Oc1ccc(/C=C/C(=O)NCCCSc2nc(-c3ccc(S(C)(=O)=O)cc3)n(-c3ccc(Br)cc3)n2)cc1OC(C)=O	23.9
CS(=O)(=O)c1ccc(-c2nc(SCCCOC(=O)/C=C/c3ccc(O)c(O)c3)nn2-c2ccc(Br)cc2)cc1	12.3
CC(=O)Oc1ccc(/C=C/C(=O)NCCCSc2nc(-c3ccc(S(C)(=O)=O)cc3)n(-c3ccc(F)cc3)n2)cc1OC(C)=O	17.6
NS(=O)(=O)c1ccc(-c2nc(SCCOC(=O)/C=C/c3ccccc3)nn2-c2ccc(Br)cc2)cc1	20.1
CC(=O)Oc1ccc(/C=C/C(=O)OCCSc2nc(-c3ccc(S(C)(=O)=O)cc3)n(-c3ccc(F)cc3)n2)cc1OC(C)=O	15.7
CC(=O)Oc1ccc(/C=C/C(=O)OCCSc2nc(-c3ccc(S(C)(=O)=O)cc3)n(-c3ccc(C(F)(F)F)cc3)n2)cc1OC(C)=O	14.5
CC(=O)Oc1ccc(/C=C/C(=O)NCCCSc2nc(-c3ccc(S(N)(=O)=O)cc3)n(-c3ccccc3)n2)cc1OC(C)=O	35.2

system: not listed separately; assay: Antiproliferative activity against human Caco2 cells after 72 hrs by MTT assay; assay type: functional, cell-based; conditions: Caco-2, 72 h; summary of the method: as §1

SMILES	IC50 [µM]
O=C(O)/C=C/c1ccc(O)c(O)c1 [CAFFEIC ACID]	> 100
O=C(/C=C/c1ccc(O)c(O)c1)OCCc1ccccc1 [CAFFEIC ACID PHENETHYL ESTER]	11.3
CC(=O)Oc1ccc(/C=C/C(=O)NCCSc2nc(-c3ccc(S(N)(=O)=O)cc3)n(-c3ccc(Br)cc3)n2)cc1OC(C)=O	16.7
CC(=O)Oc1ccc(/C=C/C(=O)NCCCSc2nc(-c3ccc(S(C)(=O)=O)cc3)n(-c3ccc(Br)cc3)n2)cc1OC(C)=O	26.1
CS(=O)(=O)c1ccc(-c2nc(SCCCOC(=O)/C=C/c3ccc(O)c(O)c3)nn2-c2ccc(Br)cc2)cc1	12.4
CC(=O)Oc1ccc(/C=C/C(=O)NCCCSc2nc(-c3ccc(S(C)(=O)=O)cc3)n(-c3ccc(F)cc3)n2)cc1OC(C)=O	20.8
NS(=O)(=O)c1ccc(-c2nc(SCCOC(=O)/C=C/c3ccccc3)nn2-c2ccc(Br)cc2)cc1	20.9
CC(=O)Oc1ccc(/C=C/C(=O)OCCSc2nc(-c3ccc(S(C)(=O)=O)cc3)n(-c3ccc(F)cc3)n2)cc1OC(C)=O	12.8
CC(=O)Oc1ccc(/C=C/C(=O)OCCSc2nc(-c3ccc(S(C)(=O)=O)cc3)n(-c3ccc(C(F)(F)F)cc3)n2)cc1OC(C)=O	11.3
CC(=O)Oc1ccc(/C=C/C(=O)NCCCSc2nc(-c3ccc(S(N)(=O)=O)cc3)n(-c3ccccc3)n2)cc1OC(C)=O	31
